How the values were obtained:
[1] = Volume of distribution at steady state in Sprague-Dawley rat at 2 mg/kg, iv and 5 mg/kg, po; type: ADME, organism-based; conditions: in vivo, read-out: Vdss
In short: (§1)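 Rats received 2 mg/kg iv infusion or 5 mg/kg po, in 50% PEG400/40% PBS/10% ethanol.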

[2] = Clearance in Sprague-Dawley rat at 2 mg/kg, iv and 5 mg/kg, po; type: ADME, organism-based; conditions: in vivo; in short: as §1
in vivo = conditions: Sprague-Dawley, rat, po, 5 mg/kg
P2Y purinoceptor 12 = P2Y purinoceptor 12 (Homo sapiens, UniProt Q9H244); experiment: Displacement of [33P]ADP from human recombinant P2Y12 receptor expressed in CHO cells; type: cell-based
In short: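 Washed membranes from CHO cells expressing synthetic human P2Y12, incubated 1 h at room temperature with 0.2 nM 33P-MeSADP in 50 mM Tris/100 mM NaCl/1 mM EDTA. Compound was tested as a 7-point 3-fold series in triplicate. Nonspecific binding was defined with 300 nM 2-MeSADP, followed by filtration.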

[3] = Half life in Sprague-Dawley rat at 2 mg/kg, iv and 5 mg/kg, po; type: ADME, organism-based; conditions: in vivo; in short: as §1
Platelet = experiment: Relative potency, ratio of IC50 for drug to IC50 for AZD-6140 for platelet aggregation in human platelet rich plasma; type: functional
[4] = Antiplatelet aggregation activity against adenosine diphosphate-induced human platelet rich plasma assessed as inhibition of platelet aggregation by turbidimetric method; type: functional
In short: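 Human PRP, prepared by two-step centrifugation and adjusted to 330 000 platelets/μL with PPP. Compound was preincubated 5 min at 37 °C in 0.5% DMSO, then 20 μM ADP was added. OD626 was read kinetically for 15 min at 37 °C with mixing between reads.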

[5] = Apparent permeability across human Caco-2 cells; type: ADME, cell-based
Rattus norvegicus [6] = organism: Rattus norvegicus; conditions: in vivo, po, 5 mg/kg
[7] = Solubility of the compound; type: physicochemical
Canis familiaris = organism: Canis familiaris; experiment: Toxicity in dog assessed as adverse effects; type: organism-based, Canis lupus familiaris; conditions: in vivo
Rattus norvegicus [8] = organism: Rattus norvegicus; experiment: Toxicity in rat assessed as adverse effects; type: organism-based; conditions: in vivo
[9] = Antiplatelet aggregation activity against adenosine diphosphate-induced human platelet rich plasma assessed as inhibition of platelet aggregation by chronolog PRP aggregometry assay; conditions: read-out: IC50(app)
[10] = Chemical stability of the compound; type: physicochemical
Rattus norvegicus [11] = organism: Rattus norvegicus; experiment: Antithrombotic activity in rat venous thrombus model assessed as inhibition of injury-induced thrombosis; type: functional, organism-based
In short: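 Rats given test compound orally; thrombosis induced by vascular injury with ferric chloride; thrombus formation was scored as the read-out.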

Chain of P2Y purinoceptor 12 (Q9H244 whole entry): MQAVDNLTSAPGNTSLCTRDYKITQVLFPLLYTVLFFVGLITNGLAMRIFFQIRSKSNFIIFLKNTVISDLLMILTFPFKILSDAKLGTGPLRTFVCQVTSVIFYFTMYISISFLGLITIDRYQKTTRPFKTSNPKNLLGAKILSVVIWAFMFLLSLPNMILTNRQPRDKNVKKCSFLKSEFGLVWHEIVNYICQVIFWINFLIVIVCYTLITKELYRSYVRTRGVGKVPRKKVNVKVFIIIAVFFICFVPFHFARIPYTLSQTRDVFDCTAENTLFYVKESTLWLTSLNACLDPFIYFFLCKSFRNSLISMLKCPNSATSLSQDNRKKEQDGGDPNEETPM

Vd [1] [L/kg]	clearance [2] [mL/min/kg]	bioavailability (in vivo) [%]	Ki (P2Y purinoceptor 12) [nM]	half-life [3] [min]	IC50 ([4]; Homo sapiens, Platelet, Plasma) [µM]	Papp [5] [×10⁻⁶ cm/s]	F (Rattus norvegicus [6]) [%]	solubility [7]	IC50 [9] [nM]	Stability [10]	IC50 ([4]; platelet) [µM]	SMILES	Ratio IC50 (Platelet)	Activity (Canis familiaris)	Activity (Rattus norvegicus [8])	inhibition (Rattus norvegicus [11])
29	675	66	11	30	10							CCCCCOC(=O)N1CCN(C(=O)[C@H](CCC(=O)O)NC(=O)c2cc(O)cc(-c3ccccc3)n2)CC1	7.2			
					4.5	1.1						CCCCOC(=O)N1CCN(C(=O)[C@H](CCC(=O)O)NC(=O)c2cc(OCCOC)cc(-c3ccccc3)n2)CC1	2.9			
13.6	94	33	140	12	6							CCOC(=O)N1CCN(C(=O)[C@H](CCC(=O)O)NC(=O)c2cc(OCCOC)cc(-c3ccccc3)n2)CC1	8			
15.5	98	34	209	108	71							CCOC(=O)N1CCN(C(=O)[C@H](CCC(=O)O)NC(=O)c2cccc(-c3ccccc3)n2)CC1				
3.9	103	8	5.7	24	3.8							CCCCCOC(=O)N1CCN(C(=O)[C@H](CCC(=O)O)NC(=O)c2cc(NCCO)cc(-c3ccccc3)n2)CC1	3.2			
6.9	150	1	9.4	30	2.4							CCCCCCOC(=O)N1CCN(C(=O)[C@H](CCC(=O)O)NC(=O)c2cc(OC3CCNCC3)cc(-c3ccccc3)n2)CC1	1.8			
2.3	46			36	4.3		183					CCCCCOC(=O)N1CCN(C(=O)[C@H](CCC(=O)O)NC(=O)c2cc(OCCOC)cc(-c3ccccc3)n2)CC1	3.2			
3.8	85	80		30	28							CCCNc1cc(C(=O)N[C@@H](CCC(=O)O)C(=O)N2CCN(C(=O)OCC)CC2)nc(-c2ccccc2)c1	28			
3.9	109	72	60	24	34							CCCCOc1cc(C(=O)N[C@@H](CCC(=O)O)C(=O)N2CCN(C(=O)OCC)CC2)nc(-c2ccccc2)c1	32			
								Soluble	1800	Stable	3.9	CCCCCOC(=O)N1CCN(C(=O)[C@H](CCC(=O)O)NC(=O)c2cc(N3CCC(COC)CC3)cc(-c3ccccc3)n2)CC1		Non-toxic	Non-toxic	Dose-dependent effect
1.2	54		3.2	15	0.46							CCCCCOC(=O)N1CCN(C(=O)[C@H](CCC(=O)O)NC(=O)c2cc(C(=O)N3CCC(OC)CC3)cc(-c3ccccc3)n2)CC1	0.99			

Source: ChEMBL document CHEMBL1157562, “Piperazinyl glutamate pyridines as potent orally bioavailable P2Y12 antagonists for inhibition of platelet aggregation” (J Med Chem, 2010)
